Measured values taken from ChEMBL document CHEMBL3994624, “Antimalarial Pyrido[1,2-a]benzimidazoles: Lead Optimization, Parasite Life Cycle Stage Profile, Mechanistic Evaluation, Killing Kinetics, and in Vivo Oral Efficacy in a Mouse Model” (J Med Chem, 2017).
pIC50: −log10 of the molar value. Values after ≈ are worked out from the molar mass of the structure shown.

Assays:
[1] = system: Plasmodium falciparum; assay: Anti-plasmodial activity against chloroquine-sensitive Plasmodium falciparum NF54 by [3H]-hypoxanthine incorporation assay; assay type: functional
How it was run: (§1)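 P. falciparum asexual blood-stage growth inhibition by [3H]hypoxanthine incorporation; chloroquine and artesunate run as reference drugs in every experiment; IC50 given as mean of ≥2 independent experiments.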

[2] = system: Plasmodium falciparum; assay: Anti-plasmodial activity against multidrug resistant Plasmodium falciparum K1 by [3H]-hypoxanthine incorporation assay; assay type: functional; how it was run: as §1
[3] = Selectivity index, ratio of IC50 for CHO cells to IC50 for chloroquine-sensitive Plasmodium falciparum NF54; assay type: toxicity; conditions: hamster, read-out: Ratio IC50
How it was run: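 Selectivity index = IC50 CHO / IC50 PfNF54.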

[4] = system: CHO; assay: Cytotoxicity against CHO cells after by MTT assay; assay type: cell-based; conditions: Cricetulus griseus
[5] = Kinetic solubility of the compound in FaSSIF at pH 6.5 after 2 hrs by shake flask method; assay type: physicochemical; conditions: read-out: Kinetic_solubility
[6] = Metabolic stability in Balb/c mouse liver microsomes assessed as compound remaining at 1 uM in presence of NADPH after 30 mins by LC-MS/MS analysis; assay type: ADME, microsome; conditions: read-out: Stability
How it was run: (§2)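 Mouse and human liver microsomes; % compound remaining after 30 min.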

[7] = Metabolic stability in human liver microsomes assessed as compound remaining at 1 uM in presence of NADPH after 30 mins by LC-MS/MS analysis; assay type: ADME, microsome; conditions: read-out: Stability; how it was run: as §2
[8] = system: Plasmodium falciparum; assay: Ratio of IC50 for chloroquine-sensitive Plasmodium falciparum NF54 early 2/3 stage gametocytes to IC50 for chloroquine-sensitive Plasmodium falciparum NF54 late 4/5 stage gametocytes; assay type: functional
How it was run: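 Early (stage II/III) and late (stage IV/V) gametocytes tested in parallel luciferase reporter assays; stage preference = EG IC50/LG IC50.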

[9] = system: Huh-7; assay: Cytotoxicity against human HuH7 cells at 1 to 10 uM after 48 hrs by Alamarblue assay; assay type: cell-based; conditions: huh-7, 48 h
[10] = system: Plasmodium falciparum; assay: Anti-plasmodial activity against chloroquine-sensitive Plasmodium falciparum NF54 late 4/5 stage gametocytes assessed as reduction in ATP levels after 24 hrs by BacTiter-Glo reagent based bioluminescence assay; assay type: functional; conditions: NF54, 24 h
[11] = system: Plasmodium falciparum; assay: Ratio of IC50 for chloroquine-sensitive Plasmodium falciparum NF54 after 24 hrs to IC50 for chloroquine-sensitive Plasmodium falciparum NF54 after 72 hrs; assay type: functional

Structure (SMILES) | pIC50 [1] | pIC50 [2] | selectivity ratio [3] | pIC50 [4] | also measured
CC(=O)N1CCC(Nc2cc(-c3ccc(C(F)(F)F)cc3)c(C#N)c3nc4ccccc4n23)CC1 | 5.35 |  |  |  | 
Cc1c(-c2ccc(C(F)(F)F)cc2)c(C#N)c2nc3ccccc3n2c1NCCN1CCC(O)C1 (configuration not stated) | 6.26 | 6.33 | 45 | 4.60 | solubility kinetic at 2 h [5]: < 5 µM
Cc1ncc2n1-c1ccc(Cl)cc1C(c1ccccc1F)=NC2 [MIDAZOLAM] |  |  |  |  | remaining at 0.5 h, 1 µM [6]: 1.3%; remaining at 0.5 h, 1 µM [7]: 0.1%
CCN(CC)CCCC(C)Nc1cc(C(F)(F)F)c(C#N)c2nc3ccccc3n12 (configuration not stated) | 5.38 |  |  |  | 
CNC1CCN(c2cc(-c3ccc(C(F)(F)F)cc3)c(C#N)c3nc4ccccc4n23)CC1 | 6.08 | 6.05 | 8 | 5.20 | 
CC1(O)CCC(Nc2cc(-c3ccc(C(F)(F)F)cc3)c(C#N)c3nc4ccccc4n23)CC1 (configuration not stated) | 5.19 |  |  |  | 
CCNCCNc1cc(-c2ccc(C(F)(F)F)cc2)c(C#N)c2nc3cccc(Br)c3n12 | 6.82 | 6.62 | 2 | 5.81 | 
CCNCCNc1cc(-c2ccc(SC)cc2)c(C#N)c2nc3ccccc3n12 | 5.41 |  |  |  | 
CS(=O)(=O)c1ccc(-c2cnc(N)c(-c3ccc(C(F)(F)F)nc3)c2)cc1 [MMV-048] |  |  |  |  | remaining at 0.5 h, 1 µM [6]: 94%; remaining at 0.5 h, 1 µM [7]: 93%
CCNCCNc1cc(C2CCCC2)c(C#N)c2nc3ccccc3n12 | 6.08 | 6.09 | 5 | 5.42 | Ratio IC50 [8]: 1.7; Activity [9]: Non-Toxic; pIC50 [10]: 6.17
N#Cc1c(-c2ccc(C(F)(F)F)cc2)cc(NCC2CCOCC2)n2c1nc1ccccc12 | < 5.00 |  |  |  | 
CC[C@H]1CN2CCc3cc(OC)c(OC)cc3[C@@H]2C[C@@H]1C[C@H]1NCCc2cc(OC)c(OC)cc21 [EMETINE] |  |  |  | 7.02 | 
CC(=O)NCCNc1cc(-c2ccc(C(F)(F)F)cc2)c(C#N)c2nc3ccccc3n12 | 4.78 |  |  |  | 
CN1CCC(Oc2cc(-c3ccc(C(F)(F)F)cc3)c(C#N)c3nc4ccccc4n23)CC1 | 6.15 | 6.02 | 6 | 5.39 | 
N#Cc1c(-c2ccc(C(F)(F)F)cc2)cc(NCCN2CCC(O)CC2)n2c1nc1ccccc12 | 5.96 |  |  |  | solubility kinetic at 2 h [5]: < 5 µM
CCNCCNc1cc(-c2ccc([S+](C)[O-])cc2)c(C#N)c2nc3ccccc3n12 (configuration not stated) | 5.42 |  |  |  | 
CCNCCNc1cc(-c2ccccc2F)c(C#N)c2nc3ccccc3n12 | 6.05 | 6.00 | 27 | 4.61 | 
CCNCCNc1cc(-c2ccc(C(F)(F)F)cc2)c(C#N)c2nc3ccc(Br)cc3n12 | 7.15 |  | 63 | 5.35 | 
CN1CCC(Nc2cc(-c3ccc(C(F)(F)F)cc3)c(C#N)c3nc4ccccc4n23)CC1 | 6.36 | 6.00 | 14 | 5.22 | remaining at 0.5 h, 1 µM [6]: 63%; remaining at 0.5 h, 1 µM [7]: 75%; Ratio IC50 [11]: <1.5; solubility kinetic at 2 h [5]: < 5 µM
N#Cc1c(-c2ccc(C(F)(F)F)cc2)cc(NCC2CCS(=O)(=O)CC2)n2c1nc1ccccc12 | < 5.00 |  |  |  | 
CC(C)(O)C1CCC(Nc2cc(-c3ccc(C(F)(F)F)cc3)c(C#N)c3nc4ccccc4n23)CC1 (configuration not stated) | 5.30 |  |  |  | 
CCNCCNc1cc(-c2cccc(C(F)(F)F)c2)c(C#N)c2nc3ccccc3n12 | 6.68 | 6.47 | 28 | 5.23 | Ratio IC50 [8]: 1.6; Activity [9]: Non-Toxic; pIC50 [10]: 6.31
N#Cc1c(-c2ccc(C(F)(F)F)cc2)cc(N2CC(O)C2)n2c1nc1ccccc12 | 4.67 |  |  |  | 
N#Cc1c(-c2ccc(C(F)(F)F)cc2)cc(N2CCC(=O)CC2)n2c1nc1ccccc12 | < 5.00 |  |  |  | 
N#Cc1c(-c2ccc(C(F)(F)F)cc2)cc(N2CCNCC2)n2c1nc1ccccc12 | 5.52 | 6.36 |  |  | 
CCNCCNc1cc(-c2ccc(C(F)(F)F)cc2)c(C#N)c2nc3ncccc3n12 | 6.85 | 6.89 | 5 | 5.39 | solubility kinetic at 2 h [5]: 10 µM (≈ 4.24 µg/mL)
CCc1nc(N)nc(N)c1-c1ccc(Cl)cc1 [PYRIMETHAMINE] |  |  |  |  | Ratio IC50 [11]: 6
